Screening results: PubChem, Johns Hopkins Ion Channel Center
KCNK9 inh: blocks the human KCNK9 two-pore domain potassium channel | hit rate 1.2% among 310,000 | B-score at 10 µM | AID 488922 | HEK293 KCNK9, FluxOR thallium flux fluorescence; active compounds read low;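 active = ratio B-score over 3 SD below the library mean, with starting fluorescence within 5 SD of its mean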;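 also: negative B-score means less thallium flux so channel inhibition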
Target sequence (Q9NPC2 whole entry, looked up, the tested form may be a part): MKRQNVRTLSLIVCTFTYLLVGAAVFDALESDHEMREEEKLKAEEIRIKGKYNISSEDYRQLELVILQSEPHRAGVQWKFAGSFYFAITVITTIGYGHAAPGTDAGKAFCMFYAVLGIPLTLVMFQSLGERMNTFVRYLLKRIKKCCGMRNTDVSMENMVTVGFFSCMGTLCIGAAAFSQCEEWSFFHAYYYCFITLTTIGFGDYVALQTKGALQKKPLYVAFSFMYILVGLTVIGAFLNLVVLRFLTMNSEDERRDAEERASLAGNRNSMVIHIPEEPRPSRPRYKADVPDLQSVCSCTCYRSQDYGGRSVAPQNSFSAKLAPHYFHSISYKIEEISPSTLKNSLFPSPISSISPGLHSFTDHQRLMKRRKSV
Kir21 inh: blocks the mouse Kir2.1 inward-rectifier potassium channel; P35561; B-score at 10 µM; hit rate 0.85% among 310,000; HEK293-Kir2.1, FluxOR thallium flux fluorescence; active compounds read low;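 active = fluorescence ratio B-score at or below minus 3 SD of library scores, with starting-brightness B-score within 2 SD, cut at about -4.2 in these data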;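 also: channel flux triggered by added potassium and thallium sulfate stimulus; B-score of peak minus minimum fluorescence over baseline after thallium stimulus; more negative B-score means stronger Kir2.1 block with less thallium influx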
hERG rescue: shields human hERG channel from block by proarrhythmic agents. CHO-hERG, FluxOR thallium flux, dofetilide IC70 present. activation (rescue from dofetilide block), less the hit threshold, % at 10 µM. hit rate 0.51% among 310,000. AID 1511;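 active = activation above the mean of controls blocked by dofetilide plus 5 SD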;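 also: thallium influx through hERG after potassium depolarization seen as dye fluorescence rise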
KCNQ1 act: human KCNQ1 channel potentiation or activation; P51787; CHO-K1 KCNQ1, thallium flux FluxOR fluorescence; active compounds read high; B-score at 10 µM; hit rate 0.35% among 310,000; AID 2648;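 active = fluorescence ratio B-score, a plate-corrected score, at least three library SD, with initial intensity B-score within 5 SD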
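assay system = CHO-K1 cells stably expressing KCNQ1 | medium = assay buffer, equal DMSO in all wells | timing = 37 °C overnight plating, 90-min dark dye load, 20-min compound pretreatment | measured by = kinetic FluxOR thallium fluorescence, 10-s 1-Hz baseline, 110-s post-stimulus read | measure = fluorescence change relative to baseline, converted to B score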
KCNK3 inh: human KCNK3 channel inhibition, primary screen. O14649. CHO-KCNK3 thallium flux, FluxOR fluorescence; active compounds read low. B-score at 10 µM. hit rate 0.84% among 340,000;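 active = B-score under library mean minus 4 SD, starting fluorescence ratio at most library mean plus 5 SD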;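 also: more negative B-score means stronger inhibition of thallium flux through KCNK3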
KCNQ1 block: blocks the human KCNQ1 potassium channel; B-score at 10 µM; P51787; hit rate 1.3% among 310,000; CHO-K1 KCNQ1, FluxOR thallium flux fluorescence; active compounds read high;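 active = compounds whose thallium flux B-score, printed positive for inhibition, exceeds three library SD while starting fluorescence stays within three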;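 also: channel opened by potassium depolarization with thallium stimulus after 20 min compound exposure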
KCNK9 inh conf: confirmation of human KCNK9 potassium channel inhibitors; inhibition, % at 10 µM; hit rate 43% among 4,900; AID 492992; HEK293 KCNK9 cells, FluxOR thallium flux fluorescence; shares compounds with KCNK9 inh;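 active = thallium signal inhibited by more than 5 SD of the compound-free buffer control wells, on both duplicate plates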
Kir2-1 spec: tests whether KCNK9 modulators also affect mouse Kir2.1. shares compounds with KCNK9 inh. inhibition, % at 10 µM. Kir2.1 cells, FluxOR thallium flux fluorescence. hit rate 4% among 4,900;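 active = thallium signal drop more than 5 SD beyond the mean of the no-compound control wells, seen in both duplicate plates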;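 also: signal is fluorescence rise after thallium addition divided by baseline fluorescence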
HEK293 Tl ctr: second check of KCNK9 modulator effects in non-induced HEK293 cells. shares compounds with KCNK9 inh. FluxOR thallium flux. inhibition, % at 10 µM. hit rate 40% among 4,900;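 active = thallium signal drop beyond 5 SD of the untreated control mean, on both duplicate plates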
Numbers stand for hits; n = inactive; x = no result shown. Most compounds without a hit are left out; they make up all but 3.8% or so of the library.

SMILES	KCNK9 inh	Kir21 inh	hERG rescue	KCNQ1 act	KCNK3 inh	KCNQ1 block	KCNK9 inh conf	Kir2-1 spec	HEK293 Tl ctr
Cc1cccc(NC(=O)C(=O)NCC2CCCO2)c1 (stereo not given)	n	n	n	n	n	n	x	x	x
O=C1C2CCCCC2C(=O)N1Cc1ccccc1 (stereo not given)	n	n	n	n	n	n	x	x	x
O=C(NNC(=O)c1cc2ccccc2[nH]1)OCc1ccccc1	x	x	x	x	n	x	x	x	x
CCCCC(=O)N/N=C(/C)C1=C(C)C(C)(C)OC1=O	n	n	n	n	n	n	x	x	x
COC(=O)c1cc2sc(Cl)cc2n1CC(=O)Nc1cccc(SC)c1	-10	n	n	n	n	n	48%	n	32%
C#CCOc1ccc(Cl)cc1/C=N/O	n	n	n	n	n	n	x	x	x
N#Cc1nc(-c2ccc(Cl)cc2)oc1N1CCCCC1	-8.3	n	n	n	n	n	n	n	30%
O=C(Nc1cccc(-c2cn3ccccc3n2)c1)c1cccs1	-8.52	n	n	n	n	n	52.0%	n	n
N#Cc1cc2c(nc1SCc1cccc(Cl)c1)CCCCC2	-8.31	n	n	n	n	n	27.0%	n	35.0%
O=C(CSc1nnc(CNC(=O)c2ccco2)o1)Nc1nc2ccccc2s1	n	n	n	n	n	n	x	x	x
Cc1nc(N2CCCCC2C)c2c(C)c(C(=O)Nc3ccccc3C(F)(F)F)sc2n1 (stereo not given)	-14	n	n	n	n	9	55%	n	42%
COc1ccccc1C/C(N)=N/OC(=O)COc1ccc(C)cc1C	n	n	n	n	n	n	n	n	n
Cc1ccc(C)c(S(=O)(=O)NCC(c2ccco2)N2CCc3ccccc3C2)c1 (stereo not given)	-10.7	n	n	n	n	n	48.0%	n	41.0%
OCC(O)/C=N/Nc1nc(Nc2ccccc2)nc(Nc2ccccc2)n1 (stereo not given)	n	n	n	n	n	n	x	x	x
O=C(Nc1cccc2ccccc12)c1cn(-c2ccccc2)nc1-c1cccs1	-10	n	n	n	-9.5	n	50%	n	24%
Cc1ccc(NC2CCCN(C(=O)C3CCCC3)C2)cc1C (stereo not given)	n	n	n	n	n	n	n	n	n
CCOC(=O)C(=O)Nc1ncc(Cl)s1	n	n	n	n	n	n	x	x	x
Cc1ccc(-n2c(SCC(N)=O)nnc2-c2ccc(S(=O)(=O)N3CCCCC3)cc2)c(C)c1	n	n	n	n	n	n	x	x	x
Cc1cc(=O)c2cc(Br)ccc2n1CC(=O)NCc1ccccc1	-9.74	n	n	n	n	n	n	n	33.0%
O=S(=O)(c1ccc(F)c(F)c1)N1CCN(CCc2ccccc2)CC1	n	n	n	n	n	n	n	n	n
COCC1CCN(C(=O)c2cc(COc3ccc4c(c3)CCCC4)on2)C1 (stereo not given)	n	n	n	n	n	n	n	n	n
CCNCC(=O)N1c2ccccc2CCc2ccc(NC(=O)OCC)cc21	-10.8	n	n	n	n	n	54.0%	n	33.5%
C#CCn1c(S(=O)(=O)Cc2ccc(F)cc2)nc(-c2ccccc2)c1-c1ccccc1	-14	n	n	n	n	n	61%	n	31%
Cc1cccc(CN2CCCC(C(=O)N3CCc4ccccc4C3)C2)c1 (stereo not given)	n	n	n	n	n	n	n	n	n
O=S(=O)(Nc1ccc(-n2cccc2)cc1)c1ccc(Cl)cc1Cl	n	n	n	n	n	n	x	x	x
SMILES	KCNK9 inh	Kir21 inh	hERG rescue	KCNQ1 act	KCNK3 inh	KCNQ1 block	KCNK9 inh conf	Kir2-1 spec	HEK293 Tl ctr
CCCCCn1c(CN2CCN(c3cccc(Cl)c3)CC2)nc2c1c(=O)n(C)c(=O)n2C	n	n	n	n	n	n	x	x	x
O=C(NCC(c1ccco1)N1CCc2ccccc2C1)c1ccc(Br)cc1 (stereo not given)	n	n	n	n	n	n	n	n	35.0%
Cc1c(N2C(=O)/C(=C\c3cccc4ccccc34)SC2=S)c(=O)n(-c2ccccc2)n1C	n	n	n	n	-9.4	n	n	n	n
C(#Cc1ccccc1)CN1CCN(c2ccccn2)CC1	n	n	n	n	n	n	n	n	n
Cc1ccc(C)c(OCC(=O)Nc2ccc(C(=O)O)cc2NC(=O)COc2cc(C)ccc2C)c1	n	n	n	n	n	n	n	n	n
Oc1c(C(Nc2nccs2)c2ccc(C(F)(F)F)cc2)ccc2cccnc12 (stereo not given)	n	n	n	n	n	n	n	n	n
O=c1ccc2c([nH]1)CCCCCCCCCC2	n	n	n	n	n	n	x	x	x
O=C(Nc1nc2ccccc2s1)C1CCCN1S(=O)(=O)c1ccc(Cl)cc1 (stereo not given)	n	n	n	n	n	n	x	x	x
O=C(C(Br)=Cc1ccccc1)c1ccccc1	x	x	x	x	n	x	x	x	x
CCC(C)(O)c1[nH]c2ccc(C#N)cc2c1C (stereo not given)	n	n	n	n	n	n	x	x	x
Cc1cc(NC(=O)CN(C)CCOc2ccccc2)ccc1Br	n	n	n	n	n	n	x	x	x
COc1ccc(C2=NN(C(=O)c3cccc([N+](=O)[O-])c3)C(c3cccc([N+](=O)[O-])c3)C2)cc1 (stereo not given)	-13.2	n	n	n	n	n	64.5%	n	35.0%
Clc1ccc(CNC2CCCC2)c(Cl)c1	n	n	n	n	n	n	x	x	x
CCN(C(=O)COc1cc(=O)n(C)c2ccccc12)c1cccc(Cl)c1	n	n	n	n	n	n	n	n	n
O=C(Cn1c2c(c(-c3ccccc3)cc1=O)CCCC2)N1CCCCCC1	n	n	n	n	n	n	n	n	32.0%
CCN(C(=O)c1ccccc1)c1ccc([N+](=O)[O-])cc1	n	n	n	n	n	n	x	x	x
CCCNC(=O)c1c(CSc2ccc(Cl)cc2)noc1C(=O)NCc1ccccc1	n	n	n	n	n	n	n	n	n
Cc1nn(S(=O)(=O)c2ccccc2)c(C)c1Sc1ccc([N+](=O)[O-])cc1	n	n	n	n	n	n	x	x	x
CC(/C=C1\SC(=S)N(C(C(=O)O)C(C)C)C1=O)=C\c1ccccc1 (stereo not given)	n	n	n	n	n	n	n	n	n
COc1ccccc1C(=O)OCC(=O)NC(=O)NCc1ccccc1	n	n	n	n	n	n	x	x	x
CCc1ccc(S(=O)(=O)NCCc2csc(-c3ccccc3)n2)s1	-10.3	-4.48	n	n	n	n	49.5%	37.5%	39.0%
